From PubChem BioAssay AID573 (SRMLSC, 2007)
Among all 65,000 compounds or so, about 1,400 (2.2%) were called active. The entries come from a sample that favours actives as a whole. Unmarked numbers belong to inactive results.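 How the source made its calls: active means growth inhibition at or above a cutoff equal to the mean over every tested compound plus 3 SD (cut at about 60% in these data); inactive means the rest.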

Assay: growth inhibitors of E. coli tolC mutant, primary screen, strain BW25113 ΔtolC::kan, 384-well (AID 573);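 further: growth measured after 20 h incubation at 37 °C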
Settings: OD615, active compounds read high, concentration not given here
How it was run: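 Test system – E. coli BW25113 ΔtolC::kan, tolC deletion mutant strain · Detection – OD at 615 nm · Buffer or medium – LB with kanamycin 50 µg/mL · Times – 20 h compound exposure of bacteria at 37 °C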

With `CCOC(=O)c1c(-c2ccccc2)oc2ccc(OC(=O)N(C)C)cc12` the growth inhibition was 96.5% (active).
With `CCCCCCN=C(CC)c1c(O)n(CCCC)c(=O)[nH]c1=O` the growth inhibition was 90.2% (active).

Compared with `CCN1c2nc3c(C)cccn3c(=O)c2CC2(C(=O)N(C)C(=O)N(C)C2=O)C1C` (stereo not given), `CCCC(C)n1[nH]c(=O)c2c1NC(=O)CSC2c1ccc(OC)c(OC)c1` (stereo not given) is lower in growth inhibition: -0.7% for the first, -7.28% for the second.

First: CCC(=NCCCO)c1c(O)n(-c2ccc(OC)cc2)c(=O)[nH]c1=O
Second: CCC(=NCc1ccco1)c1c(O)n(Cc2ccccc2)c(=O)[nH]c1=O
The growth inhibition of the first is lower: -12.6% for the first, 7.19% for the second.

First: Cn1c(C(=O)N2CCC(C(=O)N3CCC4(CC3)OCCO4)CC2)cc2sccc21
Second: c1cncc(CNC2=NCCC2)c1
The growth inhibition of the first is higher: 3.04% for the first, -5.19% for the second.

Compared with `C/C(CCc1c[nH]c2ccccc12)=N\O`, `C=Cn1ccnc1P(=S)(c1cc(N(CC)CC)ns1)c1nccn1C=C` is higher in growth inhibition: -11.1% for the first, 8.14% for the second.
